In the library only some 1.9% were active in any assay of this set; here they are far more common.
procasp7 counter: counter-screen for procaspase-3 activators: activators of human procaspase-7 | P55210 | recombinant procaspase-7, Ac-DEVD-pNA absorbance 405 nm; D23A/D198A/D206A triple mutant, cannot self-cleave; scale: DMSO 0, 5 µM enzyme 100 | hit rate 0.093% among 330,000 | activation, % at 8.5 µM;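 active means percent activation above the screen-wide mean plus 3 SD, cut at about 25% in these data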
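Assay system: Uncleavable procaspase-7 mutant enzyme; Input: 2 µM procaspase-7 mutant as dispensed; Also added: DEVD-pNA substrate; Medium: Zinc-free HEPES pH 7.4 with 300 mM NaCl, 0.01% Triton X-100; Timing: 1 h compound preincubation, 2 h substrate cleavage, 25 °C; Measured by: Epi-absorbance of released pNA at 405 nm, two timepoints.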
PLC-gamma1 inh: PLC-gamma1 (human) inhibition, primary screen; inhibition, % at 12.2 µM; hit rate 0.84% among 370,000; purified PLC-gamma1, fluorogenic substrate, fluorescence; AID 720700; P19174; in the data active means inhibition above about 9.5%
proCasp3 act: activates human procaspase-3. recombinant procaspase-3 D3A, Ac-DEVD-pNA absorbance 405 nm. activation, % at 8.5 µM. hit rate 0.11% among 330,000. AID 463141;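 active means activation above the mean of all tested compounds plus 3 SD, cut at about 21% in these data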;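 further: 0% = DMSO alone and 100% = DMSO wells spiked with extra 5 µM PC-3 D3A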
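material = Procaspase-3 D3A mutant | probe or stimulus = Ac-DEVD-pNA | compound = single dose, 8.5 µM nominal compound, 0.8% DMSO | timing = 1 h preincubation, 2 h reaction | measured by = 405 nm absorbance of p-nitroaniline, reads at 0 and 120 min | benchmarks = DMSO-only low control, 5 µM PC-3 D3A high control | repeats = singlicate, each compound tested once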
PLCb3 inh: inhibitors of human phospholipase C beta3. AID 720704. hit rate 0.18% among 370,000. Purified PLC-beta3, fluorogenic substrate, fluorescence. inhibition, % at 12.2 µM. Q01970; in the data active means inhibition above about 11%;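 further: 0% = median of compound wells on plate and 100% = full blocker control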
Arrestin-AP2 inh: inhibitors of human beta-arrestin and AP2 interaction | FITC-arrestin peptide / GST-AP2 beads, flow cytometry; AP2 beta2 appendage carries R879A mutation | inhibition, % at 10 µM | hit rate 0.31% among 340,000 | AID 504490;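 active means inhibition above a set limit, near 3 SD of compounds lacking own fluorescence, cut at about 54% in these data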;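 further: plate controls were DMSO wells for no effect and 5 µM unlabelled arrestin peptide for full effect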
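System: GST-AP2 R879A glutathione beads; medium: PBS, Tween 20 0.05%, BSA 0.1%; reagent: fluorescein-tagged arrestin peptide at 50 nM final; schedule: pre-incubation 12 min, peptide binding 1 h, room temperature; detection: flow cytometry, FL1 (488/535 nm); read-out: inhibition as reduced fluorescein signal on beads, percent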
sPLA2-III inh: Inhibits HGIII-sPLA2 liposome hydrolysis, primary screen; Q9NZ20; QFRET BODIPY PC-A2 liposome hydrolysis, fluorescence; inhibition, % at 12.2 µM; hit rate 0.56% among 370,000; AID 743126;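 active means inhibition above mean plus 3 SD of compounds lying within the high and low control bounds, cut at about 19% in these data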;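 further: 0% = median of test compound wells and 100% = no enzyme DMSO wells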
PC3 D3A act: activates human procaspase-3, dual activator counter-screen | AID 493114 | 290 tested, under 10 active | recombinant PC-3 D3A, Ac-DEVD-pNA absorbance 405 nm; aspartates 9, 28, 175 changed to alanine; 100% = enzyme control | shares compounds with procasp7 counter | activation, % at 8.5 µM;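 active means mean percent activation across triplicates above a set limit taken from the earlier primary procaspase-3 screen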;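 further: 0% = DMSO wells and 100% = DMSO wells with 5 µM added PC-3 D3A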
Procasp7 act: confirmation of dual procaspase activators: human procaspase-7 activation | shares compounds with procasp7 counter | recombinant procaspase-7, Ac-DEVD-pNA absorbance 405 nm; D23A/D198A/D206A mutant that cannot self-cleave | activation, % at 8.5 µM | 290 tested, under 10 active | AID 493115;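 active means mean activation above a set limit carried over from the earlier primary screen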;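 further: 0% = DMSO only and 100% = DMSO with added 5 µM PC-7 enzyme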
Numbers without * were called inactive; i = inactive; . = not tested or not shown.

SMILES	procasp7 counter	PLC-gamma1 inh	proCasp3 act	PLCb3 inh	Arrestin-AP2 inh	sPLA2-III inh	PC3 D3A act	Procasp7 act
Cc1ccc(N)cc1NC(=O)CN1CCOCC1	26.1*	7.1	12.9	-0.9	49.4	1.1	2.5	-1.0
Nn1c(SCC(=O)NCCCc2ccccc2)nnc1-c1cccnc1	-2.9	1.9	-2.7	-9.8	1.2	6.5	.	.
O=C(NCCCN1CCOCC1)c1ccc(/C=C2\Oc3ccccc3N(Cc3ccccc3F)C2=O)cc1	49.6*	i	22.3*	i	5.0	-1.3	-29.3	-35.7
CC(C)(C)OC(=O)NCCc1nc(NC(=O)OCc2ccccc2)sc1C(=O)O	.	-2.0	.	0.6	.	-1.3	.	.
C=CCNc1nc(C)c(CNc2c(C)cc(C)cc2C)nc1C#N	0.4	0.1	0.8	-7.8	9.6	7.8	.	.
CCOCCn1c(CN2CCN(c3ccc(OC)cc3)CC2)nc2c1c(=O)n(C)c(=O)n2C	-0.1	4.2	5.9	5.9	-3.8	1.2	.	.
COC(=O)c1ccc(C(=O)NN)cc1	2.2	1.1	10.8	-7.9	18.3	-2.1	.	.
CCN1CCN(CCCNC(=O)c2ccc(/C=C3/Oc4ccccc4N(Cc4cccc(C)c4)C3=O)cc2)CC1	27.5*	.	8.1	.	-3.3	.	-28.6	-35.5
CCc1cc2c3c(c(=O)oc2cc1O)CCCC3	26.0*	i	27.9*	i	-1.6	-5.6	-28.8	-36.2
COCCCN1C(=O)[C@H](CC(=O)NCCCN2CCCC2=O)[C@]2(C(=O)OC)CCCCC=C12	.	3.6	.	5.9	.	5.1	.	.
Cc1cccc(S(=O)(=O)Nc2ccc(-c3nc4ccc(C)cc4s3)cc2)c1	43.4*	-218.0	23.4*	-282.1	23.9	-95.6	-27.0	-32.4
O=C1Nc2ccccc2O/C1=C\c1ccccc1Br	29.3*	-336.4	36.4*	-470.6	-6.3	-6.9	-19.8	-23.2
COc1ccc(Cl)cc1N=Cc1c(O)c2ccccc2oc1=O	41.7*	1.1	19.3	-4.5	-18.6	-8.5	-5.1	-4.3
Cc1onc(-c2c(Cl)cccc2Cl)c1C(=O)NCc1ccccn1	5.8	0.8	1.7	-2.7	6.9	3.6	.	.
COc1cc(-n2c(=O)c3ccccc3n(Cc3cccnc3)c2=O)cc(OC)c1OC	26.8*	2.9	-7.0	1.2	11.7	5.7	1.8	1.4
CCOc1cc(C2C(C(=O)OC)=CN(Cc3ccc(Cl)cc3)C=C2C(=O)OC)ccc1O	56.1*	-15.2	27.4*	-28.5	2.2	-18.9	-1.5	-2.6
CC(=O)C1=C(S(=O)(=O)c2ccc(C)cc2)CS(=O)(=O)C1	.	-1.4	.	-2.5	2.4	5.6	.	.
Cc1c(Cl)cccc1NC(=O)Nc1cccnc1	1.8	-1.7	5.9	-8.5	-11.3	6.2	.	.
Cc1ccc(S(=O)(=O)c2cc(C#N)c(=O)[nH]c2N)cc1	28.2*	-30.7	14.4	-37.2	18.6	-4.2	-28.4	-34.9
COC(=O)C1=CN(c2ccc(Oc3ccccc3)cc2)C(N)=C(C#N)C1c1cccc(OC)c1OC (stereo not drawn)	.	-7.0	.	-16.2	.	10.5	.	.
CCN(CC)c1ccc(-c2c(C#N)c(N)nc(OC)c2C#N)cc1	27.0*	i	60.0*	i	9.3	9.1	-27.2	-34.8
CCOC(=O)c1ccc2nc(Nc3nc4ccc(F)cc4s3)sc2c1	30.6*	-5.2	20.4	-2.4	5.0	-0.1	-27.2	-35.4
Cn1ccc(C(=O)OCC(=O)c2ccccc2)n1	-5.2	0.6	-4.7	-2.4	17.5	-4.1	.	.
COC(=O)[C@]12CCCCC=C1N(Cc1ccc(OC)cc1)C(=O)[C@@H]2CC(=O)N1CCSCC1	.	-2.7	.	-3.2	.	8.4	.	.
C=CCN(CC#CC(=C)C)Cc1ccccc1	.	-0.8	.	0.4	.	8.6	.	.
SMILES	procasp7 counter	PLC-gamma1 inh	proCasp3 act	PLCb3 inh	Arrestin-AP2 inh	sPLA2-III inh	PC3 D3A act	Procasp7 act
Cc1cc(C)c2c(N)c(C(=O)N/N=C/c3ccccc3)sc2n1	32.1*	-69.2	35.2*	-112.0	10.6	-2.7	-28.3	-35.8
COc1ccc(/C=C2\OC(=O)c3c(OC)cccc32)cc1OC	89.3*	i	-19.4	i	16.4	-4.1	-27.4	-35.3
O=C(COC(=O)C1=COCCO1)Nc1cccc(Oc2ccccc2)c1	17.7	-1.4	2.4	-0.8	15.9	-10.2	.	.
CC(C)=CCC/C(C)=C/CNCC(=O)N1c2ccccc2[C@]2(c3ccccc3)C[C@@H]3C(=O)N(C/C=C(\C)CCC=C(C)C)CC(=O)N3[C@H]12	.	0.6	.	-0.3	.	-6.7	.	.
COc1ccc(C(=O)C2CN(c3ccccc3)CC2c2ccc(Cl)cc2)cc1 (stereo not drawn)	28.9*	0.8	13.5	-3.0	2.4	6.8	2.9	2.2
CCCCNC(=O)c1ccc(/C=C2\Oc3ccccc3N(C)C2=O)cc1	-25.4	-147.0	-5.1	-216.1	33.5	4.9	.	.
O=S(=O)(NC1c2cccc3cccc(c23)C1Sc1ncccn1)c1ccc(Cl)cc1 (stereo not drawn)	8.5	2.2	-0.3	-1.9	2.2	-10.6	.	.
CC(C)OC(=O)CC(=O)CSc1nc2c(cc1C#N)CCCCC2	37.2*	-61.1	17.7	-79.5	-0.5	-3.5	-20.1	-20.8
CC1CCC(C(C)C)C(OC(=O)COC(=O)c2cc(O)ccc2N)C1 (stereo not drawn)	49.7*	-341.4	40.8*	-237.7	-7.1	-9.4	-30.0	-35.4
c1ccc2c(-c3c[nH]c4ccccc34)c3ccccc3nc2c1	33.5*	-133.9	15.5	-162.7	-9.5	-8.7	-10.5	-9.8
CCOc1ccccc1N=Cc1c(O)c2ccccc2oc1=O	34.7*	-5.6	20.5	-8.9	1.2	-4.4	-30.0	-34.4
CC(C)c1ccc(N=Cc2c(O)c3ccccc3oc2=O)cc1	29.8*	-13.3	21.8*	-19.1	8.1	-0.7	-28.7	-34.1
COc1ccc(OC)c(NC(=O)Nc2cccnc2)c1	.	-1.9	.	-8.3	-5.1	4.2	.	.
COC(=O)c1cccc(N(CC(=O)NC2CCCC2)C(=O)CCC(=O)Nc2cc(C)on2)c1	57.2*	-5.0	0.1	-9.0	-2.3	-0.8	2.9	-0.6

Assay outcomes as filed in PubChem.
